Bioassay records (PubChem)
Sampled rows, rich in hits. Any-hit rate of the full collection: about 3.8%.
Kir21 block = Kir2.1 (mouse) channel inhibition; HEK293-Kir2.1, FluxOR thallium flux fluorescence; stronger effect = lower value; B-score at 10 µM; 310,000 tested, 0.85% active; P35561;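 active = fluorescence ratio B-score at or below minus 3 SD of library scores, with starting-brightness B-score within 2 SD, cut at about -4.2 in these data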;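 also: channel flux triggered by added potassium and thallium sulfate stimulus; B-score of peak minus minimum fluorescence over baseline after thallium stimulus; more negative B-score means stronger Kir2.1 block with less thallium influx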
KCNK3 inh = human KCNK3 channel inhibition, primary screen; B-score at 10 µM; CHO-KCNK3 thallium flux, FluxOR fluorescence; stronger effect = lower value; 340,000 tested, 0.84% active;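 active = B-score under library mean minus 4 SD, starting fluorescence ratio at most library mean plus 5 SD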;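 also: more negative B-score means stronger inhibition of thallium flux through KCNK3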
KCNQ1 block = human KCNQ1 channel inhibition. AID 2642. CHO-K1 KCNQ1, FluxOR thallium flux fluorescence; stronger effect = higher value. 310,000 tested, 1.3% active. P51787. B-score at 10 µM;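 active = compounds whose thallium flux B-score, printed positive for inhibition, exceeds three library SD while starting fluorescence stays within three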;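 also: channel opened by potassium depolarization with thallium stimulus after 20 min compound exposure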
KCNQ1 act = potentiators or activators of human KCNQ1 potassium channel; CHO-K1 KCNQ1, thallium flux FluxOR fluorescence; stronger effect = higher value; 310,000 tested, 0.35% active; B-score at 10 µM;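 active = fluorescence ratio B-score, a plate-corrected score, at least three library SD, with initial intensity B-score within 5 SD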
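System: Stable KCNQ1 CHO-K1 line | Incubation: 90 min dye loading and 20 min compound exposure, both at room temperature | Measure: Ratio B score | Medium: Assay buffer for compound exposure, DMSO matched across wells | Compound dosing: Single-concentration screen | Probe or stimulus: K+/Tl+ depolarizing stimulus | Measured by: Kinetic FluxOR fluorescence, 10 s baseline plus 110 s post-stimulus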
hERG protect = compounds protecting human hERG from proarrhythmic drug block; AID 1511; activation (rescue from dofetilide block), less the hit threshold, % at 10 µM; CHO-hERG, FluxOR thallium flux, dofetilide IC70 present; 310,000 tested, 0.51% active; Q12809;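 active = activation above the mean of controls blocked by dofetilide plus 5 SD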;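 also: thallium influx through hERG after potassium depolarization seen as dye fluorescence rise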
KCNK9 block = blocks the human KCNK9 two-pore domain potassium channel; Q9NPC2; HEK293 KCNK9, FluxOR thallium flux fluorescence; stronger effect = lower value; B-score at 10 µM; 310,000 tested, 1.2% active; AID 488922;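 active = ratio B-score over 3 SD below the library mean, with starting fluorescence within 5 SD of its mean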;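 also: negative B-score means less thallium flux so channel inhibition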
* marks the source's active call; other numbers are inactive results; i = inactive; . = no result given.

SMILES | Kir21 block | KCNK3 inh | KCNQ1 block | KCNQ1 act | hERG protect | KCNK9 block
Cc1oc2cc([N+](=O)[O-])c(O)c([N+](=O)[O-])c2c1C(=O)c1ccc(Cl)cc1 | 4.17 | i | 6* | i | -10.1 | i
O=S(=O)(c1cccc2cccnc12)N1CCN(c2ccccc2)CC1 | -0.01 | i | i | i | -17.1 | i
COc1ccc2nc(SCC(=O)N(C)CC(=O)Nc3ccc(F)cc3)[nH]c2c1 | 0.2 | i | i | i | -4.8 | i
C=COCCNC(=S)N1CCOCCOCCN(C(=S)NCCOC=C)CCOCCOCC1 | -1.07 | i | i | i | -16.4 | i
COc1ccc(C2CC(c3ccccc3)=NN2C(=O)COC(=O)C2CC2)cc1 (centres undefined) | 1.38 | i | i | i | -7.6 | i
CCC(Cc1ccccc1)NC(=O)CCc1ccccc1 (centres undefined) | -5.08* | i | i | i | -6.1 | i
COc1ccc(C2(C)CC(C)(C)Nc3ccccc32)cc1 (centres undefined) | -3.4 | i | i | 8* | -11.9 | i
Cc1ccc(NS(=O)(=O)c2c(C)nc3sccn3c2=O)cc1C | -1.64 | i | i | i | -13.6 | i
COc1cccc(CC(=O)OCC(=O)NC(Cc2ccccc2)C(C)=O)c1 (centres undefined) | -0.95 | i | i | i | -7.6 | i
CCOC(=O)c1c(C)oc2c1cc(O)c1ccccc12 | -1.37 | i | i | i | -1.4 | i
N#C/C(=C/c1ccc(N2CCCC2)c([N+](=O)[O-])c1)c1nc2ccccc2[nH]1 | -2.22 | i | i | i | -18.6 | i
CCOC(=O)C1=C(C)N(c2ccc(OC)cc2)C(=O)/C1=C\c1ccc(O)c(OCC)c1 | -0.38 | i | 6* | i | -13.6 | i
COc1ccc(CCNC(=O)CC2SC(=NCc3ccccc3OC)NC2=O)cc1 (centres undefined) | 0.72 | i | i | i | 4.9* | i
Cn1c(NCc2ccc(Cl)cc2)nc2ccccc21 | -9.62* | i | i | i | -9.4 | i
Cn1nc(C(C)(C)C)c([N+](=O)[O-])c1C(=O)NC1CCCCC1 | -1.19 | i | i | i | -4.1 | i
CCOC(=O)C1CCN(C(=O)c2cc3c(C)cc(C)cc3[nH]2)CC1 | -1.6 | i | i | i | -2.7 | i
CC(=O)c1c(C)[nH]c(C(=O)Nc2nc(-c3ccc(-c4ccccc4)cc3)cs2)c1C | 1.81 | i | 8* | i | -28.9 | i
Cc1ccc(-c2nn(-c3ccccc3)cc2CSC(=N)N)cc1 | -5.77* | i | i | i | -13.8 | i
CCOC(=O)c1c(N)sc2c(OCC)c(Br)ccc12 | -0.32 | i | i | i | -0.1 | i
O=C(COC(=O)/C=C/c1cc(Br)ccc1F)NC1CC1 | . | i | . | . | . | .
Cc1nn(C)c(C)c1CNC(=O)Nc1ccc2c(c1)OCO2 | 1.15 | i | i | i | 7.4* | i
c1ccc(CSc2nnnn2-c2ccc3c(c2)OCCO3)nc1 | 0.18 | i | i | i | -0.4 | i
COc1cc(/C=C2/C(=O)ON=C2c2ccccc2)ccc1O | -4.81* | i | i | i | -20.7 | i
N=c1ncn(Cc2ccccc2)c2nc(SCCOc3ccccc3)[nH]c12 | -1.63 | i | i | 9* | -4.7 | i
O=[N+]([O-])c1ccc(-[n+]2ccc3ccccc3c2)c([N+](=O)[O-])c1 | -4.73* | i | i | i | -12.8 | i
SMILES | Kir21 block | KCNK3 inh | KCNQ1 block | KCNQ1 act | hERG protect | KCNK9 block
COc1cccc(Oc2ccc(C(F)(F)F)cc2NC(=O)C2=COCCO2)c1 | 1.13 | i | 10* | i | -8.3 | i
CN(C)CCNC(=O)c1cc2c(s1)-c1ccc(Cl)cc1SC2 | -7.76* | i | i | i | -11.7 | i
O=C(NN1C(=O)C2C(c3ccccc3)C=CC(c3ccccc3)C2C1=O)c1ccccc1 (centres undefined) | 0.17 | i | i | i | 8.6* | -7.77*
N#Cc1c2c(c(NCCN3CCOCC3)n3c1nc1ccccc13)CCCC2 | -1.02 | -8.92* | i | i | -11.5 | i
CNC(=O)c1ccccc1NC(=O)c1ccc(C)c(S(=O)(=O)N2CCCCC2)c1 | -0.02 | i | i | i | 8.7* | i
O=C(OCC(=O)N1CCN(C(=O)c2ccco2)CC1)c1cc(-c2ccc(Cl)c(Cl)c2Cl)nc2ccccc12 | 1.58 | i | i | i | -12.8 | i
c1ccc(Nc2nc(NCc3ccco3)c3ccccc3n2)cc1 | -16.6* | i | i | i | -22.6 | i
CCOC(=O)C1=C(C)NC(=O)NC1c1c(C)nn(-c2ccccc2)c1Cl (centres undefined) | -0.34 | i | i | i | -7.4 | i
COc1cc(C)ccc1OCC(=O)Nc1ccccc1N1CCOCC1 | . | i | . | . | . | .
CCOC(=O)C(NC(=O)c1ccccc1)=C(C)C | -1.45 | i | i | i | 5.4* | i
CC1(C)Oc2ccc3ccc(=O)oc3c2/C(=C/O)C1=O | -0.27 | i | i | i | -5.9 | i
CCOCCCNC(=O)c1cn(CC)c2ccc(S(=O)(=O)N(C)C3CCCCC3)cc2c1=O | -1.18 | i | 7* | i | -15.6 | i
Cc1cc(C)c(C#N)c(SCc2ccccc2C)n1 | -0.74 | i | i | i | -5.2 | i
CCOC(=O)c1c(C)cccc1OCC(N)=O | -1.22 | i | i | i | 6.2* | i
Cc1cc(C)n(CC(=O)NC2CCCc3c2cnn3-c2ccc(C)c(C)c2)n1 (centres undefined) | 1.44 | i | i | i | -6.8 | i
COc1cc(NC(=S)NCCCN2CCOCC2)cc(OC)c1 | -0.16 | i | i | i | -5.3 | i
O=C(O)c1cccc(S(=O)(=O)Nc2cc(Cl)ccc2Cl)c1 | 0.46 | i | i | i | -7.0 | i
CCN1Cc2c(/C=C/c3ccccc3)nc3ccc(OC)cc3c2N(c2cccc(Cl)c2)C1 | -13* | i | i | i | -9.2 | i
CCCCOc1ccc(CSC(=N)N)cc1Cl | -11.6* | i | i | i | -19.9 | i
CCCN(C(=O)c1cn(-c2ccccc2)nc1-c1ccc(OC)cc1)C1CCS(=O)(=O)C1 (centres undefined) | 1.23 | i | i | 8* | -0.9 | i
CCOc1c(OC(C)=O)ccc(/C=C2\N=C(SCC)SC2=O)c1[N+](=O)[O-] | 2.05 | i | 9* | i | -25.3 | i
CCCC(NC(=O)C(C)Sc1nnnn1C1CC1)c1ccccc1 (centres undefined) | . | i | . | . | . | .
